# Published values gathered from unrelated publications.
# Target: Tyrosine-protein kinase Fyn (FYN, Homo sapiens, UniProt P06241)
Structure (SMILES),read-out,mode,technique,tested at,quantity,result
CNC(=O)c1cc(Oc2ccc(NC(=O)Nc3ccc(Cl)c(C(F)(F)F)c3)cc2)ccn1,enzyme activity,inhibitor,,10 µM,inhibition,44%
O=C(Nc1cnn(-c2csc(C(=O)NC3COC3)c2)c1)Nc1ccccc1Cl,enzyme activity,inhibitor,,5 µM,remaining activity,97.8%
CNCc1ccc(-c2cc(-c3nc(-c4ccc(S(=O)(=O)C(C)C)cc4)cnc3N)on2)cc1,enzyme activity,inhibitor,,0.4 µM,inhibition,9%
CNc1cccc2cc(C(=O)Nc3ccc(C(=O)O)cc3)c(=O)[nH]c12,enzyme activity,inhibitor,,10 µM,inhibition,6.9%
COc1cc2ncnc(Nc3ccc(Oc4ccccc4)c(C)c3C)c2cc1OC,enzyme activity,inhibitor,,1 µM,inhibition,42%
CCCS(=O)(=O)Nc1ccc(F)c(C(=O)c2c[nH]c3ncc(-c4ccc(Cl)cc4)cc23)c1F,enzyme activity,inhibitor,,1 µM,inhibition,< 20%
CCN(CC)CCNC(=O)c1c(C)[nH]c(/C=C2\C(=O)Nc3ccc(F)cc32)c1C,enzyme activity,inhibitor,,0.3 µM,inhibition,35%
COc1cccc(CNC(=O)c2nc3scc(COCc4ccc(C(=O)O)cc4)c3c(=O)[nH]2)c1,cell-free assay,,competition with immobilised ligand,1 µM,remaining binding,81.1%
C#Cc1cccc(Nc2ncnc3cc(OCCOC)c(OCCOC)cc23)c1,cell-free assay,,,0.5 µM,remaining signal,94.7%
Nc1ncnc2occ(-c3ccc(NC(=O)Nc4cc(C(F)(F)F)ccc4F)cc3)c12,enzyme activity,inhibitor,,20 µM,remaining activity,2.8%
Cc1ccc(C(=O)NCc2ccsc2)cc1C#Cc1cn(C(C)C)c2ncnc(N)c12,enzyme activity,inhibitor,,1 µM,activity vs control,3%
C[S+]([O-])c1ccc(-c2nc(-c3ccncc3)c(-c3ccc(F)cc3)[nH]2)cc1 (stereo not shown),cell-free assay,,,0.5 µM,remaining signal,89.8%
Cc1cnc(NC2CCOCC2)nc1-n1cnc(C(=O)NC(CN)c2cc(F)cc(Cl)c2)c1 (stereo not shown),enzyme activity,inhibitor,radiometric,1 µM,remaining activity,100%
O=c1cc(-c2cccc3c2Sc2ccccc2S3)oc(N2CCOCC2)c1,enzyme activity,inhibitor,,0.5 µM,remaining activity,88.6%
CC(C)(C)c1nc(-c2cccc(NS(=O)(=O)c3c(F)cccc3F)c2F)c(-c2ccnc(N)n2)s1,enzyme activity,inhibitor,radiometric,1 µM,remaining activity,36%
O=C1NC(=O)c2cc(Nc3ccc(F)cc3)c(Nc3ccc(F)cc3)cc21,cell-free assay,,,0.5 µM,remaining signal,99.4%
CNC(=O)c1cc2c(Oc3ccc(NC(=O)C4(C(=O)Nc5ccc(F)cc5)CC4)cc3)ccnc2cc1OC,enzyme activity,inhibitor,radiometric,1 µM,inhibition,72%
CC(=O)c1c(NS(C)(=O)=O)c2cc(-c3ccc(Cl)cc3)c(-c3ccc(Cl)cc3Cl)nc2n(C)c1=O,cell-free assay,,competition with immobilised ligand,1 µM,remaining binding,92%
O=C(Nc1cnn(-c2csc(C(=O)NC3COC3)c2)c1)Nc1c(F)cccc1Cl,enzyme activity,inhibitor,,5 µM,remaining activity,90.3%
CNC(=O)Nc1ccc2c(c1)[C@@]1(CC2)OC(=O)N(CC(=O)N(Cc2ccc(F)cc2)[C@@H](C)C(F)(F)F)C1=O,cell-free assay,,competition with immobilised ligand,1 µM,remaining binding,79%
O=C1c2ccccc2-c2n[nH]c3cccc1c23,enzyme activity,inhibitor,,0.5 µM,activity vs control,93.2%
COc1ccc2c(O[C@@H]3C[C@H]4C(=O)N[C@]5(C(=O)O)CC5/C=C\CCCCC[C@H](NC(=O)OC5CCCC5)C(=O)N4C3)cc(-c3csc(NC(=O)C(C)C)n3)nc2c1C (stereo partly shown),cell-free assay,,competition with immobilised ligand,1 µM,remaining binding,100%
Cc1cc(NC(=O)c2cccc3cc(-c4cccc5[nH]nc(N)c45)ccc23)ccc1F,enzyme activity,inhibitor,,0.1 µM,activity vs control,88%
Cc1cc(-n2nc(Cc3cc(F)cc(C(F)(F)F)c3)nc2C)ccc1C(N)=O,cell-free assay,,competition with immobilised ligand,1 µM,remaining binding,100%
COc1cc(OC)c(C=C2C(O)=Nc3ccccc32)c(OC)c1,cell-free assay,inhibitor,,0.5 µM,remaining signal,100%
Cc1nc(C2CCN(C(=O)c3ccc(OC(F)(F)F)cc3N)CC2)c2ncc(N3CCN(C)CC3)cc2n1,cell-free assay,,competition with immobilised ligand,1 µM,remaining binding,96%
Cc1ccc(C(=O)Nc2ccc(CN3CCN(C)CC3)c(C(F)(F)F)c2)cc1C#Cc1cnc2cccnn12,enzyme activity,inhibitor,,23.5 nM,remaining activity,28%
CNC(=O)Nc1ccc2c(c1)CC[C@@]21OC(=O)N(CC(=O)N(Cc2ccc(F)cc2)[C@@H](C)C(F)(F)F)C1=O,cell-free assay,,competition with immobilised ligand,1 µM,remaining binding,100%
Cn1cnc(Br)c1C1=CN(c2ncnc3[nH]cnc23)CCS1,enzyme activity,inhibitor,radiometric,2 µM,inhibition,44%
CC(=O)Nc1c(C(C)=O)c(=O)n(C)c2nc(-c3ccc(Cl)cc3Cl)c(-c3ccc(Cl)cc3)cc12,cell-free assay,,competition with immobilised ligand,1 µM,remaining binding,100%
COc1cccc2c(NCc3ccccc3)nc(-n3c(N)nc4ccccc43)nc12,target engagement in cells,inhibitor,chemoproteomics,20 mM,inhibition,-15.9%
